Source: ChEMBL document CHEMBL4725346, “Syntheses and Evaluation of New Bisacridine Derivatives for Dual Binding of G-Quadruplex and i-Motif in Regulating Oncogene c-myc Expression” (J Med Chem, 2020)
pIC50, pKd: −log10 of the molar value. Active and inactive are the calls of the source. The calls are words filed in the database; no cut-off is given here.

What was measured:
Quadruplex DNA [1] = assay: Binding affinity to c-myc wild-type promoter G-quadruplex/i-motif (unknown origin) expressed in human SiHa cells assessed as reduction in c-myc transcription by measuring decrease in ratio of renilla/firefly luciferase activity at 1/3 IC50 after 48 hrs by dual-luciferase reporter assay; type: cell-based
In short: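 SiHa cells transfected with 200 ng psiCHECK2 plasmid carrying wild-type, mutant or deleted c-myc promoter. Compounds added 8 h after transfection, then incubated 48 h at 37 °C. Cells washed with ice-cold PBS; Renilla/firefly activity ratio read by dual-luciferase assay.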

[2] = Stabilization of 5'-FAM/3'-TAMRA labeled c-myc promoter i-motif DNA FPy33T (unknown origin) assessed as change in melting temperature at 1 uM by FRET assay (reference value: 53.2 degreeC)
In short: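 FRET melting of dual FAM/TAMRA-labelled FPy33T annealed in 1× BPES (30 mM potassium phosphate, 1 mM EDTA, 100 mM KCl), pH 5.5. Final 0.2 µM DNA with or without ligand. Excitation 470 nm, emission 530 nm, read every 1 °C over 37–99 °C. ΔTm taken against DNA alone.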

dsDNA = assay: Binding affinity to 5'-biotin labeled duplex DNA (unknown origin) by surface plasmon resonance method; type: nucleic-acid assay
In short: (§1)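 SPR: 5'-biotin DNA diluted to 1 μM and captured (1000 RU) on a sensor chip, with a blank cell as reference. Running buffers: Py33 in 20 mM MES pH 5.8, 100 mM KCl, 0.05% Tween-20; Pu27 and duplex in 50 mM Tris-HCl pH 7.4, 100 mM KCl. Six ligand concentrations serially diluted from DMSO stock. Association 260 s, dissociation 300 s at 25 °C; NaOH regeneration; blank sensorgrams subtracted.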

Quadruplex DNA [3] = assay: Binding affinity to 5'-biotin labeled c-myc promoter G-quadruplex DNA Pu27 (unknown origin) by surface plasmon resonance method; type: nucleic-acid assay; in short: as §1
U2OS = assay: Antiproliferative activity against human U2OS cells after 48 hrs by MTT assay; type: functional, cell-based
In short: (§2)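 Cells seeded at 5.0×10^3 per well, pre-incubated 12 h at 37 °C, 5% CO2, then exposed to compounds for 48 h; DMSO-only control. MTT (2.5 mg/mL) added for 4 h, formazan dissolved in DMSO, absorbance at 570 nm. Each dose tested in triplicate; IC50 from percentage survival relative to negative control.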

Quadruplex DNA [4] = assay: Binding affinity to c-myc promoter G-quadruplex/i-motif in human SiHa cells assessed as reduction in c-myc mRNA level at 1.25 uM incubated for 24 hrs by qRT-PCR analysis; type: cell-based; design: scale not given: the % may be the effect or the level left
In short: (§3)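 SiHa cells at 0, 0.625, 1.25 and 2.5 μM for 24 h; DMSO control. Total RNA extracted with TRIzol. 1.5 μg RNA reverse-transcribed with oligo dT18 and M-MLV (42 °C 60 min). PCR of 30 cycles (95/58/72 °C), products run on 1.2% agarose. β-actin as internal control; three repeats.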

A-375 = assay: Antiproliferative activity against human A-375 cells after 48 hrs by MTT assay; type: functional, cell-based; settings: A-375, 48 h; in short: as §2
Quadruplex DNA [5] = assay: Stabilization of 5'-FAM/3'-TAMRA labeled c-myc promoter G-quadruplex DNA FPu22T (unknown origin) assessed as change in melting temperature at 1 uM by FRET assay (reference value: 66.5 degreeC); type: nucleic-acid assay
In short: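 FRET melting of dual FAM/TAMRA-labelled FPu22T annealed in 10 mM Tris-HCl pH 7.4 with KCl. Final 0.2 µM DNA with or without ligand. Excitation 470 nm, emission 530 nm, read every 1 °C over 37–99 °C on a real-time PCR cycler. ΔTm = Tm(DNA+ligand) − Tm(DNA).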

A549 = assay: Antiproliferative activity against human A549 cells after 48 hrs by MTT assay; type: functional, cell-based; settings: A549, 48 h; in short: as §2
Quadruplex DNA [6] = assay: Binding affinity to c-myc promoter G-quadruplex/i-motif in human SiHa cells assessed as reduction in c-myc mRNA level incubated for 24 hrs by qRT-PCR analysis; type: cell-based; settings: dose microM 0.625-2.5, time 24.0 hrs; in short: as §3
Quadruplex DNA [7] = assay: Stabilization of c-myc promoter G-quadruplex DNA Pu27 (unknown origin) assessed as effect on melting temperature at 5 uM by CD spectroscopy; type: nucleic-acid assay
In short: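 CD melting: Pu27 diluted to 1 µM in 10 mM Tris-HCl, 5 mM KCl, pH 7.4, with or without ligand. Annealed at 95 °C for 5 min, slowly cooled, then heated at 1 °C/min while monitoring 260 nm. Tm obtained by curve fitting.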

Quadruplex DNA [8] = assay: Binding affinity to c-myc promoter G-quadruplex/i-motif in human SiHa cells assessed as reduction in c-myc expression at 1.25 uM incubated for 24 hrs by Western blot analysis; type: cell-based; design: scale not given: the % may be the effect or the level left
In short: (§4)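 SiHa cells treated 24 h at 0, 0.625, 1.25 and 2.5 μM, then lysed in buffer with 1 mM PMSF. Protein measured by BCA, equal loads run on 8% gel and blotted to PVDF. Probed with anti-c-MYC and anti-β-actin (loading control), HRP anti-rabbit secondary, chemiluminescence read-out.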

Quadruplex DNA [9] = assay: Binding affinity to c-myc promoter G-quadruplex/i-motif in human SiHa cells assessed as reduction in c-myc mRNA level at 2.5 uM incubated for 24 hrs by qRT-PCR analysis; type: cell-based; design: scale not given: the % may be the effect or the level left; in short: as §3
SiHa = assay: Antiproliferative activity against human SiHa cells after 48 hrs by MTT assay; type: functional, cell-based; in short: as §2
HeLa = assay: Antiproliferative activity against human Hela cells after 48 hrs by MTT assay; type: functional, cell-based; in short: as §2
Huh-7 = assay: Antiproliferative activity against human Huh-7 cells after 48 hrs by MTT assay; type: functional, cell-based; settings: Huh-7, 48 h; in short: as §2
Quadruplex DNA [10] = assay: Stabilization of c-myc promoter G-quadruplex DNA Pu27 (unknown origin) in pH 7.4 Tris-HCl buffer by CD spectroscopy; type: nucleic-acid assay
In short: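 Pu27 at 1 µM in 10 mM Tris-HCl pH 7.4, with or without ligand. Annealed at 95 °C for 5 min, cooled to room temperature, stored at 4 °C overnight. CD spectra taken in a 4 mm cuvette over 230–350 nm, three scans averaged, smoothed and buffer-baseline corrected.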

[11] = Stabilization of 5'-FAM/3'-TAMRA labeled hairpin DNA F10T (unknown origin) assessed as change in melting temperature at 1 uM by FRET assay (reference value: 59.1 degreeC)
Quadruplex DNA [12] = assay: Binding affinity to c-myc promoter G-quadruplex/i-motif in human SiHa cells assessed as reduction in c-myc expression at 2.5 uM incubated for 24 hrs by Western blot analysis; type: cell-based; design: scale not given: the % may be the effect or the level left; in short: as §4
[13] = Stabilization of c-myc promoter i-motif DNA Py33 (unknown origin) assessed as effect on melting temperature at 5 uM by CD spectroscopy
In short: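 CD melting: Py33 at 1 µM in 1× BPES pH 6.4, with or without ligand. Annealed at 95 °C for 5 min, slowly cooled, then heated at 1 °C/min while monitoring 260 nm. Tm obtained by curve fitting.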

[14] = Drug uptake in human SiHa cells; type: ADME, cell-based
Quadruplex DNA [15] = assay: Binding affinity to c-myc promoter G-quadruplex/i-motif in human SiHa cells assessed as reduction in c-myc expression incubated for 24 hrs by Western blot analysis; type: cell-based; in short: as §4
Quadruplex DNA [16] = assay: Binding affinity to c-myc promoter G-quadruplex/i-motif in human SiHa cells assessed as reduction in c-myc mRNA level at 5 uM incubated for 24 hrs by qRT-PCR analysis; type: cell-based; design: scale not given: the % may be the effect or the level left
[17] = Binding affinity to 5'-biotin labeled c-myc promoter i-motif DNA Py33 (unknown origin) by surface plasmon resonance method; in short: as §1
HCT-116 = assay: Antiproliferative activity against human HCT-116 cells after 48 hrs by MTT assay; type: functional, cell-based; settings: HCT-116, 48 h; in short: as §2
Quadruplex DNA [18] = assay: Binding affinity to c-myc promoter G-quadruplex/i-motif in human SiHa cells assessed as reduction in c-myc expression at 5 uM incubated for 24 hrs by Western blot analysis; type: cell-based; design: scale not given: the % may be the effect or the level left
ssDNA = assay: Binding affinity to 5'-biotin labeled single-stranded DNA Py33 (unknown origin) at <=50 uM by surface plasmon resonance method; type: nucleic-acid assay

Row | ΔTm [2] [°C] | pKd (dsDNA) | pKd (Quadruplex DNA [3]) | pIC50 (U2OS) | pIC50 (A-375) | ΔTm (Quadruplex DNA [5]) [°C] | pIC50 (A549) | pIC50 (HeLa) | pIC50 (Huh-7) | ΔTm [11] [°C] | pKd [17] | pIC50 (HCT-116) | Structure (SMILES) | pIC50 (SiHa) | further results
1 | 1 | 4.66 | 5.44 | 5.91 | 5.76 | 13.5 | 5.65 | 5.87 | 5.71 | 2.3 | 4.58 | 5.67 | Cc1ccc2nc3ccc(C)cc3c(NCCOCCOCCNc3c4cc(C)ccc4nc4ccc(C)cc34)c2c1 | 6.25 | Activity (Quadruplex DNA [1]): Active; Activity (Quadruplex DNA [4]): 32.6%; Activity (Quadruplex DNA [6]): Dose-dependent effect; Activity (Quadruplex DNA [7]): Active; Activity (Quadruplex DNA [8]): 25.3%; Activity (Quadruplex DNA [9]): 55.8%; Activity (Quadruplex DNA [10]): Active; Activity (Quadruplex DNA [12]): 42.2%; Activity [13]: inactive; Drug uptake [14]: Active; Activity (Quadruplex DNA [15]): Dose-dependent effect; Activity (Quadruplex DNA [16]): 79.8%; Activity (Quadruplex DNA [18]): 62.3%
2 | 0.7 | 5.19 | 5.33 | 5.26 | 5.16 | 15.2 | 5.01 | 4.86 | 4.70 | 2.5 | 4.91 | 4.96 | c1ccc2c(NCCNCCNc3c4ccccc4nc4ccccc34)c3ccccc3nc2c1 | 4.92 | Activity (ssDNA): inactive
